In the library only some 8.2% were active in any assay of this set; here they are far more common.
SF1 activator: activators of human SF-1, primary screen, cell-based, CHO-K1, Gal4-SF-1 LBD, luciferase luminescence. AID 522, 2006. activation, % at 10 µM. hit rate 1.9% among 65,000. CHO-K1 Gal4-SF-1 LBD luciferase reporter; % increase over DMSO SF-1-specific signal. Steroidogenic factor 1 (Homo sapiens), Q13285;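 active means activation above the mean activation of all tested compounds plus 3 SD, cut at about 50% in these data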
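Compound – one dose, 10 µM compound, 1% DMSO · Test system – transient Gal4-SF-1 LBD reporter, CHO-K1 · Input – 4,000 cells in each well · Read-out basis – percent activation relative to DMSO median and mock-transfected background · Replicates – single measurement per compound · Technique – steady-glow luciferase luminescence, read after 15 min reagent incubation · Timing – 20 h compound treatment, 37 °C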
M1 antag: antagonists of rat M1 muscarinic receptor. Muscarinic acetylcholine receptor M1 (Rattus norvegicus), P08482. CHO-M1 cells, Fluo-4 calcium, ACh EC80 antagonist mode; stronger effect = lower value. B-score at 10 µM. hit rate 3.4% among 64,000. AID 628, 2007;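 active means calcium fluorescence response, raw or row-and-column corrected B-score, differing from the plate sample mean either way at a set confidence level, mostly lower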
Target sequence (P08482 whole entry, looked up): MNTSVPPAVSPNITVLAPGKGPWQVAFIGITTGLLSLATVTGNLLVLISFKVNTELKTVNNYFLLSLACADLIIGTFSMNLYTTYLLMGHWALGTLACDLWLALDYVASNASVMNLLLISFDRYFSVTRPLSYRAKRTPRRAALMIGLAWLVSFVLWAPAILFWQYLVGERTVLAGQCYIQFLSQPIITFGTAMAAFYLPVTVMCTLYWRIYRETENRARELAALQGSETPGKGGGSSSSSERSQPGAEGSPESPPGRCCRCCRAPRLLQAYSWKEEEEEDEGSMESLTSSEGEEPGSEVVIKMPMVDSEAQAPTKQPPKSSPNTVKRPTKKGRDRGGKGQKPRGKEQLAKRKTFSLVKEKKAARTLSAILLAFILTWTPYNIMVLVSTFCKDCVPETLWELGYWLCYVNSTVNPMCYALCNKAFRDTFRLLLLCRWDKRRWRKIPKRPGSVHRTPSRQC
HePTP inhibitor: inhibitors of human HePTP phosphatase, primary screen, biochemical, absorbance, leukemia target; recombinant HePTP phosphatase activity, OD absorbance; inhibition, % at 20 µM; hit rate 0.64% among 110,000; AID 521, 2006; in the data active means inhibition above about 50%
RORa activator: activators of orphan receptor RORA, primary screen, cell-based, luminescence; Nuclear receptor ROR-alpha (Homo sapiens), P35398; CHO-K1 Gal4-RORA LBD luciferase reporter; percent increase over mock-subtracted basal signal; activation, % at 10 µM; hit rate 1.5% among 65,000;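 active means activation above the mean of all tested compounds plus 3 SD, cut at about 49% in these data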
M1 agonist: M1 muscarinic receptor agonists, primary screen, CHO-M1 cells, Fluo-4 calcium, agonist mode. Muscarinic acetylcholine receptor M1. Fluo-4 calcium fluorescence; stronger effect = higher value. B-score at 10 µM. hit rate 3% among 64,000. AID 626, 2007;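 active means fluorescence rise, raw or as B-score row- and column-corrected plate score, outside the 99.7% band of its plate's samples, either direction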
D1 allo mod: D1 CRE-luciferase signal change, two-sided – cell-based, HEK293 D1, dopamine EC30, D1 allosteric modulator project, primary screen; D(1A) dopamine receptor (Homo sapiens), P21728; dopamine EC30 potentiation; actives deviate in either direction; B-score at 10 µM; hit rate 5.9% among 58,000;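 active means luminescence count or its row- and column-corrected plate score outside the 99.7% band of the plate's sample wells, on either side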
Numbers stand for hits; – = inactive; · = no result given.

SMILES	SF1 activator	M1 antag	HePTP inhibitor	RORa activator	M1 agonist	D1 allo mod
CC1(C)Cc2c(sc3ncn4nc(-c5ccco5)nc4c23)CO1	–	–	–	–	–	5.93
CCCCn1c(=O)[nH]c(=O)c2c1nc(COc1ccc(C#N)cc1)n2CCC	–	–	–	–	–	–
COc1ccccc1-c1nnc(NC(C)=O)s1	–	–	–	78.5	–	–
CCOC(=O)c1ccc(N2C(=O)c3n[nH]c(C)c3C2c2ccc(OC)c(OC)c2)cc1 (stereo not given)	–	–	–	–	–	-2.31
COc1ccc(-c2nnc(SCc3nnc(-c4ccccc4)o3)n2C)cc1OC	–	–	–	53.2	–	–
O=C(CCCc1cccs1)Nc1nc2c(s1)CCCC2	73.2	–	–	–	–	–
CC(=O)c1cccc(NC(=O)/C(=C/c2ccc(Br)cc2)NC(=O)c2ccccc2)c1	·	·	–	·	·	·
COC(=O)CNC(=O)c1c(-c2ccccc2Cl)noc1C	–	–	–	–	–	–
O=C(O)c1ccc(/C=C2\SC(=S)N(c3cccc(C(F)(F)F)c3)C2=O)cc1	·	·	–	·	·	·
COc1ccccc1NC(=O)COC(=O)c1ccc(S(=O)(=O)NCc2ccco2)cc1	–	–	–	–	–	·
Cc1cc(C)cc(N2C(=O)NC(=O)/C(=C\c3ccc(I)o3)C2=O)c1	·	·	–	·	·	·
C=CCN1C(=O)/C(=C\c2ccc(-c3cc([N+](=O)[O-])ccc3C)o2)C(=O)NC1=S	·	·	101.8	·	·	·
CC(C)Nc1nc(NC(N)=S)nc(NC(C)C)n1	·	·	–	·	·	·
CCCC(c1nnnn1Cc1ccco1)N1CCC(C(N)=O)CC1 (stereo not given)	–	–	–	–	–	–
O=C(CSc1nc2scc(-c3ccco3)c2c(=O)n1-c1ccccc1)NCC1CCCO1 (stereo not given)	–	–	–	–	–	–
COc1ccc(Cl)cc1N1C(=O)C2CCCN2C1c1sccc1C (stereo not given)	–	–	–	–	–	-2.35
Cc1cc(N2C(=O)NC(=O)/C(=C\c3ccco3)C2=O)ccc1Br	·	·	80	·	·	·
CC(C)n1c(SCC(=O)N2CCCc3ccccc32)nc2c1c(=O)n(C)c(=O)n2C	–	–	–	–	–	·
O=C(CSc1nnc(-c2cccs2)n1-c1ccccc1)c1ccc(F)cc1	·	·	–	·	·	·
Cc1cccc(C)c1Nc1nc2ccccc2o1	–	–	–	–	–	–
COc1ccc(CN2CCN(C)CC2)cc1OCc1ccccc1	–	–	–	–	–	–
O=C(c1cc(-c2ccc(Cl)c(Cl)c2)on1)N1CCCC1	–	–	–	59.9	–	–
COc1cccc(OCCCN2CCCCC2)c1	–	–	–	–	–	–
CCOc1ccc(N2C(=O)/C(=C/c3ccc(I)o3)C(=O)NC2=S)cc1	·	·	103	·	·	·
CCSc1nnc(-c2cccc(S(=O)(=O)N(CC)CC)c2)n1Cc1ccccc1	–	–	–	–	10	–
SMILES	SF1 activator	M1 antag	HePTP inhibitor	RORa activator	M1 agonist	D1 allo mod
COc1ccc(N(CC(=O)NCc2ccccc2)S(=O)(=O)c2ccccc2)cc1	·	·	–	·	·	·
O=C1NC(=S)N(c2ccccc2F)C(=O)/C1=C/c1ccc(OCc2cccc(C(=O)O)c2)cc1	·	·	102	·	·	·
Cc1ccccc1N1C(=O)c2ccc(-c3nc4ccccc4c(=O)o3)cc2C1=O	·	·	–	·	·	·
CCN(CC)c1ccc(N2C(=O)c3ccccc3C2=O)cc1	–	–	–	–	–	–
CCCCNC(=O)Nc1ccnn1C1CCCCC1	–	2.4	–	–	–	–
CC(=O)c1ccc(Nc2nc(NCCO)nc(OC(C(F)(F)F)C(F)(F)F)n2)cc1	·	·	–	·	·	·
Cc1cc2ccccc2c(=O)n1CC(=O)NCC(=O)N1CCN(c2cccc(Cl)c2)CC1	–	–	–	–	–	–
c1ccc(CSc2nnc(-c3cccs3)o2)cc1	52.1	–	–	49.9	–	–
COc1cccc(/C(O)=C2/C(=O)C(=O)N(CCN3CCOCC3)C2c2cccnc2)c1 (stereo not given)	–	–	–	–	–	–
Cc1ccc(N2C(=O)c3ccccc3NC2c2ccccc2)cc1Cl (stereo not given)	·	·	–	·	·	·
COC(=O)C1=C(C)N(CCc2ccc(OC)c(OC)c2)C(=O)C1	·	·	96.5	·	·	·
O=C(O)c1nn2c(C(F)(F)F)c3c(nc2c1Cl)-c1ccccc1CC3	·	·	70	·	·	·
CCCc1[nH]nc2c1C(c1ccccc1Br)C(C#N)=C(N)O2 (stereo not given)	·	·	–	·	·	·
C=CCNC(=O)CCCCC(=O)NCC=C	–	–	–	–	–	–
COc1ccc(C2CC(C(F)(F)F)n3ncc(C(=O)NCC4CCCO4)c3N2)cc1OC (stereo not given)	–	–	–	–	–	·
CC(=O)NC1=NC(=O)/C(=C/c2ccc(C)cc2)S1	·	·	–	·	·	·
CCc1nc(CNC(=O)c2cc(OC)c(OC)c(OC)c2)no1	–	–	–	–	–	–
O=C1OC(c2ccc(-c3ccccc3)cc2)c2ccccc21 (stereo not given)	·	·	104.7	·	·	·
CC1(O)CC(=O)C(C(=O)c2ccccc2)C(c2cccc([N+](=O)[O-])c2)C1C(=O)c1ccccc1 (stereo not given)	·	·	–	·	·	·
COc1cccc(C(=O)Nc2ncc3c(n2)CC(c2ccc(OC)cc2OC)CC3=O)c1 (stereo not given)	57	–	–	–	–	–
COc1cccc(-n2c(SCC(N)=O)nc3c([nH]c4ccccc43)c2=O)c1	–	–	–	–	–	·
CCOC(=O)c1[nH]c2ccccc2c1NC(=O)C1CCCC1	–	–	–	–	–	6.9
Cc1cc2nc3n(c2cc1C)CCCN3	·	·	–	·	·	·
COc1ccc(-c2nc3c(Br)c(N)c(Br)cc3o2)cc1	73.0	–	–	–	–	·
Cc1nn(C(=O)c2ccc3c(c2)OCO3)c(N)c1-c1ccccc1	–	–	–	–	–	-5.71
SMILES	SF1 activator	M1 antag	HePTP inhibitor	RORa activator	M1 agonist	D1 allo mod
O=S(=O)(c1ccc(NC(=S)Nc2ccccc2)cc1)N1CCCCC1	·	·	–	·	·	·
Cc1cc2cc(CCNC(=O)c3c(-c4ccccc4Cl)noc3C)c(=O)[nH]c2cc1C	–	–	–	–	–	-3.7
O=C1CCc2nc3sc4c(c3c(=O)n2N1)CCCC4	–	–	–	–	–	–
COc1ccc(-c2csc(NC(=O)C3CCCO3)n2)cc1 (stereo not given)	64	–	–	–	–	–
CCCC(=O)Nc1cnc(NC(=O)c2cccc(F)c2)cc1C	–	–	–	–	–	-3.14
Cc1cccc(OCCCN2CCCC2)c1	·	·	–	·	·	·
CN1C(=O)c2ccc(N3CCCC3)cc2C1=O	–	–	–	–	13.3	–
CCOC(=O)C1=C(O)/C(=C/c2ccc(C)cc2)SC1=Nc1ccc(C)cc1	·	·	53.6	·	·	·
Cn1/c(=N/N=C/c2ccc(O)cc2O)sc2ccccc21	·	·	–	·	·	·

Screening results deposited in PubChem by several laboratories.
